Legend:
Mus musculus [1] = test: Biodistribution was measured in mice kidney 60 minutes after intravenous injection of [125I]-labeled styrylbenzene.; type: ADME, organism-based; details: in vivo, 1 h
How it was run: (§1)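 ICR mice (2-3 months old, 20-30 g) under ether anesthesia received 5-10 µCi ¹²⁵I tracer in 0.15 mL saline by tail-vein injection. Animals were killed by cardiac excision at set times post-injection. Organs were removed, weighed and γ-counted. Values are % dose per organ against diluted injectate aliquots, taking blood and muscle as 7% and 40% of body weight. Mean of 3-4 mice ± SD.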

Mus musculus [2] = test: Biodistribution was measured in mice brain 30 minutes after intravenous injection of [125I]-labeled styrylbenzene; type: ADME, organism-based; details: in vivo, 0.5 h; how it was run: as §1
Mus musculus [3] = test: Biodistribution was measured in mice kidney 30 minutes after intravenous injection of [125I]-labeled styrylbenzene.; type: ADME, organism-based; details: in vivo, 0.5 h; how it was run: as §1
Mus musculus [4] = test: Biodistribution was measured in mice kidney 2 minutes after intravenous injection of [125I]-labeled styrylbenzene.; type: ADME, organism-based; details: in vivo; how it was run: as §1
Mus musculus [5] = test: Biodistribution was measured in mice skin 24 hours after intravenous injection of [125I]-labeled styrylbenzene.; type: ADME, organism-based, Zone of skin; details: in vivo; how it was run: as §1
Mus musculus [6] = test: Biodistribution was measured in mice brain 60 minutes after intravenous injection of [125I]-labeled styrylbenzene; type: ADME, organism-based; details: in vivo, 1 h; how it was run: as §1
Mus musculus [7] = test: Biodistribution was measured in mice heart 2 minutes after intravenous injection of [125I]-labeled styrylbenzene.; type: ADME, organism-based; details: in vivo; how it was run: as §1
Mus musculus [8] = test: Biodistribution was measured in mice liver 24 hours after intravenous injection of [125I]-labeled styrylbenzene.; type: ADME, organism-based; details: in vivo; how it was run: as §1
Mus musculus [9] = test: Biodistribution was measured in mice heart 30 minutes after intravenous injection of [125I]-labeled styrylbenzene.; type: ADME, organism-based; details: in vivo, 0.5 h; how it was run: as §1
Mus musculus [10] = test: Biodistribution was measured in mice blood 2 minutes after intravenous injection of [125I]-labeled styrylbenzene.; type: ADME, organism-based; details: in vivo; how it was run: as §1
Mus musculus [11] = test: Biodistribution was measured in mice lung 2 minutes after intravenous injection of [125I]-labeled styrylbenzene.; type: ADME, organism-based; details: in vivo; how it was run: as §1
Mus musculus [12] = test: Biodistribution was measured in mice spleen 6 hours after intravenous injection of [125I]-labeled thioflavin.; details: in vivo
Mus musculus [13] = test: Biodistribution was measured in mice blood 60 minutes after intravenous injection of [125I]-labeled styrylbenzene.; type: ADME, organism-based; details: in vivo, 1 h; how it was run: as §1
Mus musculus [14] = test: Biodistribution was measured in mice brain 24 hours after intravenous injection of [125I]-labeled styrylbenzene; type: ADME, organism-based; details: in vivo, in the assay text read “thioflavin” for “styrylbenzene”; how it was run: as §1
Mus musculus [15] = test: Biodistribution was measured in mice blood 30 minutes after intravenous injection of [125I]-labeled styrylbenzene.; type: ADME, organism-based; details: in vivo, 0.5 h; how it was run: as §1
Mus musculus [16] = test: Biodistribution was measured in mice liver 6 hours after intravenous injection of [125I]-labeled styrylbenzene.; type: ADME, organism-based; details: in vivo, in the assay text read “thioflavin” for “styrylbenzene”; how it was run: as §1
Mus musculus [17] = test: Biodistribution was measured in mice muscle 2 minutes after intravenous injection of [125I]-labeled styrylbenzene.; type: ADME, organism-based, Muscle tissue; details: in vivo, in the assay text read “thioflavin” for “styrylbenzene”; how it was run: as §1
Mus musculus [18] = test: Biodistribution was measured in mice spleen 60 minutes after intravenous injection of [125I]-labeled styrylbenzene.; type: ADME, organism-based; details: in vivo, 1 h
How it was run: (§2)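 ICR mice (2-3 months old, 20-30 g) under ether anesthesia; 0.15 mL saline containing 5-10 µCi ¹²⁵I tracer injected into tail vein. Sacrifice by cardiac excision at set times; organs removed, weighed, γ-counted. Expressed as % dose per organ versus diluted aliquots of injectate. Mean of three or four mice ± SD.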

Mus musculus [19] = test: Biodistribution was measured in mice muscle 6 hours after intravenous injection of [125I]-labeled styrylbenzene.; type: ADME, organism-based, Muscle tissue; details: in vivo; how it was run: as §1
Mus musculus [20] = test: Biodistribution was measured in mice skin 6 hours after intravenous injection of [125I]-labeled styrylbenzene.; type: ADME, organism-based, Zone of skin; details: in vivo; how it was run: as §1
Mus musculus [21] = test: Biodistribution was measured in mice liver 30 minutes after intravenous injection of [125I]-labeled styrylbenzene.; type: ADME, organism-based; details: in vivo, 0.5 h; how it was run: as §1
Mus musculus [22] = test: Biodistribution was measured in mice blood 6 hours after intravenous injection of [125I]-labeled styrylbenzene.; type: ADME, organism-based; details: in vivo; how it was run: as §1
Mus musculus [23] = test: Biodistribution was measured in mice brain 2 minutes after intravenous injection of [125I]-labeled styrylbenzene; type: ADME, organism-based; details: in vivo, in the assay text read “thioflavin” for “styrylbenzene”; how it was run: as §1
Mus musculus [24] = test: Biodistribution was measured in mice heart 6 hours after intravenous injection of [125I]-labeled styrylbenzene.; type: ADME, organism-based; details: in vivo; how it was run: as §1
Mus musculus [25] = test: Biodistribution was measured in mice skin 30 minutes after intravenous injection of [125I]-labeled styrylbenzene.; type: ADME, organism-based, Zone of skin; details: in vivo, 0.5 h; how it was run: as §1
Mus musculus [26] = test: Biodistribution was measured in mice muscle 24 hourss after intravenous injection of [125I]-labeled styrylbenzene.; type: ADME, organism-based, Muscle tissue; details: in vivo; how it was run: as §1
Mus musculus [27] = test: Biodistribution was measured in mice liver 60 minutes after intravenous injection of [125I]-labeled styrylbenzene.; type: ADME, organism-based; details: in vivo, 1 h; how it was run: as §1
Mus musculus [28] = test: Biodistribution was measured in mice lung 60 minutes after intravenous injection of [125I]-labeled styrylbenzene.; type: ADME, organism-based; details: in vivo, 1 h; how it was run: as §1
Mus musculus [29] = test: Biodistribution was measured in mice skin 60 minutes after intravenous injection of [125I]-labeled styrylbenzene.; type: ADME, organism-based, Zone of skin; details: in vivo, 1 h; how it was run: as §1
Mus musculus [30] = test: Biodistribution was measured in mice muscle 60 minutes after intravenous injection of [125I]-labeled styrylbenzene.; type: ADME, organism-based, Muscle tissue; details: in vivo, 1 h; how it was run: as §1
Mus musculus [31] = test: Biodistribution was measured in mice liver 2 minutes after intravenous injection of [125I]-labeled styrylbenzene.; type: ADME, organism-based; details: in vivo; how it was run: as §1
Mus musculus [32] = test: Biodistribution was measured in mice heart 24 hours after intravenous injection of [125I]-labeled styrylbenzene.; type: ADME, organism-based; details: in vivo; how it was run: as §1
Mus musculus [33] = test: Biodistribution was measured in mice brain 6 hours after intravenous injection of [125I]-labeled styrylbenzene; type: ADME, organism-based; details: in vivo; how it was run: as §1
Mus musculus [34] = test: Biodistribution was measured in mice spleen 2 minutes after intravenous injection of [125I]-labeled styrylbenzene.; type: ADME, organism-based; details: in vivo; how it was run: as §1
Mus musculus [35] = test: Biodistribution was measured in mice lung 30 minutes after intravenous injection of [125I]-labeled styrylbenzene.; type: ADME, organism-based; details: in vivo, 0.5 h; how it was run: as §1
Mus musculus [36] = test: Biodistribution was measured in mice muscle 30 minutes after intravenous injection of [125I]-labeled styrylbenzene.; type: ADME, organism-based, Muscle tissue; details: in vivo, 0.5 h; how it was run: as §1
Mus musculus [37] = test: Biodistribution was measured in mice blood 24 hours after intravenous injection of [125I]-labeled styrylbenzene.; type: ADME, organism-based; details: in vivo; how it was run: as §1
Mus musculus [38] = test: Biodistribution was measured in mice lung 6 hours after intravenous injection of [125I]-labeled styrylbenzene.; type: ADME, organism-based; details: in vivo, in the assay text read “thioflavin” for “styrylbenzene”; how it was run: as §1
Mus musculus [39] = test: Biodistribution was measured in mice heart 60 minutes after intravenous injection of [125I]-labeled styrylbenzene.; type: ADME, organism-based; details: in vivo, 1 h; how it was run: as §1
[40] = molecular target: Amyloid-beta precursor protein (Homo sapiens, UniProt P05067); test: Inhibition constant for aggregates of amyloid beta compared to [125I]IMSB
How it was run: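 Aβ(1-40) or Aβ(1-42) aggregated at 0.5 or 0.25 mg/mL respectively in pH 7.4 buffer (10 mM sodium phosphate, 1 mM EDTA), 37 °C, 36-42 h with shaking. Competition against ¹²⁵I radioligand with fibrils 10-50 nM (final), 10% EtOH, 1 mL. Incubation 3 h room temperature. Bound ligand collected by GF/B filtration, γ-counted. Ki by nonlinear regression. Mean ± SEM, three experiments in duplicate.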

Mus musculus [41] = test: Biodistribution was measured in mice spleen 24 hours after intravenous injection of [125I]-labeled styrylbenzene.; type: ADME, organism-based; details: in vivo
Mus musculus [42] = test: Biodistribution was measured in mice spleen 30 minutes after intravenous injection of [125I]-labeled styrylbenzene.; type: ADME, organism-based; details: in vivo, 0.5 h; how it was run: as §2
Mus musculus [43] = test: Biodistribution was measured in mice kidney 6 hours after intravenous injection of [125I]-labeled styrylbenzene.; type: ADME, organism-based; details: in vivo; how it was run: as §1
Mus musculus [44] = test: Biodistribution was measured in mice kidney 24 hours after intravenous injection of [125I]-labeled styrylbenzene.; type: ADME, organism-based; details: in vivo; how it was run: as §1
Mus musculus [45] = test: Biodistribution was measured in mice skin 2 minutes after intravenous injection of [125I]-labeled styrylbenzene.; type: ADME, organism-based, Zone of skin; details: in vivo; how it was run: as §1
Mus musculus [46] = test: Biodistribution was measured in mice lung 24 hours after intravenous injection of [125I]-labeled styrylbenzene.; type: ADME, organism-based; details: in vivo, in the assay text read “thioflavin” for “styrylbenzene”; how it was run: as §1

Sequence of Amyloid-beta precursor protein (P05067 whole entry): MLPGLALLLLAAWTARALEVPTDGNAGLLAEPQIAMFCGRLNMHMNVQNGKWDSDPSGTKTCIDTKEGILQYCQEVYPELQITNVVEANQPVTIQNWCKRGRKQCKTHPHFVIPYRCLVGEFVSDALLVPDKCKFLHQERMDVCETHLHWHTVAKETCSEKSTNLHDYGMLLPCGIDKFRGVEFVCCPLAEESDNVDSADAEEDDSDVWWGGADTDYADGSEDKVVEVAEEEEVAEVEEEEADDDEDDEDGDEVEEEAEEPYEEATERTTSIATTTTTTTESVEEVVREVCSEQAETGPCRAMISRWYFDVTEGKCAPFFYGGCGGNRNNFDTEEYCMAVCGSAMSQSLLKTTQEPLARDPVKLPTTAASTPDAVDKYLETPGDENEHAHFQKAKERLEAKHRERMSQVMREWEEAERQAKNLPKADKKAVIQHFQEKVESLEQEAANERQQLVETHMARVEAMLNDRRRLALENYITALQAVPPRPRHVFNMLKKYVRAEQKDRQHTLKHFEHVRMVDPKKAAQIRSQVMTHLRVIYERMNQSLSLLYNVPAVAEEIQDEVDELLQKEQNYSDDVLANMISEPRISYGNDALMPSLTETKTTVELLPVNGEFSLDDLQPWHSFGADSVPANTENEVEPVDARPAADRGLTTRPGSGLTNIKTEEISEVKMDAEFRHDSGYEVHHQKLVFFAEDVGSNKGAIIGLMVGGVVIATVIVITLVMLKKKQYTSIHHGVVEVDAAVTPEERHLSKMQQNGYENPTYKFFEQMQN

Dose/organ (Mus musculus [1]): 2.23%
Dose/organ (Mus musculus [2]): 0.9%
Dose/organ (Mus musculus [3]): 2.24%
Dose/organ (Mus musculus [4]): 5.42%
Dose/organ (Mus musculus [5]): 0.2%
Dose/organ (Mus musculus [6]): 1.57%
Dose/organ (Mus musculus [7]): 1.79%
Dose/organ (Mus musculus [8]): 0.3%
Dose/organ (Mus musculus [9]): 0.2%
Dose/organ (Mus musculus [10]): 15.74%
Dose/organ (Mus musculus [11]): 5.91%
Dose/organ (Mus musculus [12]): 0.04%
Dose/organ (Mus musculus [13]): 3.79%
Dose/organ (Mus musculus [14]): 0.04%
Dose/organ (Mus musculus [15]): 3.26%
Dose/organ (Mus musculus [16]): 1.52%
Dose/organ (Mus musculus [17]): 17.81%
Dose/organ (Mus musculus [18]): 0.17%
Dose/organ (Mus musculus [19]): 2.93%
Dose/organ (Mus musculus [20]): 3.8%
Dose/organ (Mus musculus [21]): 10.93%
Dose/organ (Mus musculus [22]): 1.44%
Dose/organ (Mus musculus [23]): 0.6%
Dose/organ (Mus musculus [24]): 0.05%
Dose/organ (Mus musculus [25]): 7.4%
Dose/organ (Mus musculus [26]): 0.33%
Dose/organ (Mus musculus [27]): 9.21%
Dose/organ (Mus musculus [28]): 0.78%
Dose/organ (Mus musculus [29]): 12.8%
Dose/organ (Mus musculus [30]): 12.81%
Dose/organ (Mus musculus [31]): 31.62%
Dose/organ (Mus musculus [32]): 0.01%
Dose/organ (Mus musculus [33]): 0.65%
Dose/organ (Mus musculus [34]): 0.59%
Dose/organ (Mus musculus [35]): 0.72%
Dose/organ (Mus musculus [36]): 12.89%
Dose/organ (Mus musculus [37]): 0.29%
Dose/organ (Mus musculus [38]): 0.21%
Dose/organ (Mus musculus [39]): 0.17%
Ki [40]: > 5 µM
Dose/organ (Mus musculus [41]): 0.01%
Dose/organ (Mus musculus [42]): 0.2%
Dose/organ (Mus musculus [43]): 0.54%
Dose/organ (Mus musculus [44]): 0.06%
Dose/organ (Mus musculus [45]): 3.2%
Dose/organ (Mus musculus [46]): 0.03%
Compound: CN(C)c1ccc(-c2nc3ccc(I)cc3s2)cc1
